Converted amounts (≈) assume the structure as drawn. The source made the active and inactive calls. No cut-off for these calls is given here.
Columns and labels:
Candida parapsilosis [1] = assay: Antifungal activity against Candida parapsilosis ATCC 22019 assessed as reduction in drug tolerance by measuring zone of inhibition at 25 ug incubated for 24 to 48 hrs by disk diffusion assay; format: functional, organism-based; conditions: dose 25.0 µg, time 24-48 hrs
Method in brief: (§1)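 Plated onto casitone agar from 24 h, 30 °C YPAD-agar colonies suspended in PBS. Inoculum OD600 0.02 for C. albicans SN152, 0.025 for C. parapsilosis ATCC 22019 and C. tropicalis 660. Central 6-mm disk holding 25 µg drug. Plates incubated at 30 °C and imaged at 24 h (inhibition zone) and 48 h (tolerant colonies within the zone).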

Candida albicans [2] = assay: Antifungal activity against Candida albicans SN152 assessed as reduction in drug tolerance by measuring zone of inhibition at 25 ug incubated for 24 to 48 hrs by disk diffusion assay; format: functional, organism-based; conditions: dose 25.0 µg, time 24-48 hrs; method in brief: as §1
Candida albicans [3] = assay: Antifungal activity against Candida albicans SN152 harbouring erg3delta delta/erg11delta delta assessed as […] fungal growth inhibition at 1 to 64 ug/mL measured every 40 mins for 48 hrs by double dilution method; format: functional, organism-based; conditions: dose 1-64 µg/ml
Method in brief: (§2)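 erg3ΔΔ/erg11ΔΔ C. albicans taken from 24 h, 30 °C YPAD-agar colonies, brought to 1×10^-3 OD600 in PBS, then diluted 1:100 in YPAD. Serial twofold drug dilutions from 64 to 1 µg/mL in YPAD. OD600 read every 40 min over 48 h at 30 °C against no-drug and medium-blank controls. Triplicate wells, two independent experiments.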

Candida tropicalis = assay: Antifungal activity against Candida tropicalis 660 assessed as reduction in drug tolerance by measuring zone of inhibition at 25 ug incubated for 24 to 48 hrs by disk diffusion assay; format: functional, organism-based; conditions: dose 25.0 µg, time 24-48 hrs; method in brief: as §1
Candida albicans [4] = assay: Antifungal activity against Candida albicans SN152 harbouring erg3delta delta/erg11delta delta assessed as […] fungal growth inhibition measured every 40 mins for 48 hrs by double dilution method; format: functional, organism-based; conditions: dose 1-64 µg/ml; method in brief: as §2
Candida parapsilosis [5] = assay: Antifungal activity against Candida parapsilosis ATCC 22019 assessed as fungal growth inhibition incubated for 24 hrs by CLSI based broth double-dilution assay; format: functional; conditions: Lodderomyces parapsilosis
Method in brief: (§3)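 CLSI M27-A3 broth microdilution with modifications in YPAD. Cells from 24 h, 30 °C YPAD-agar colonies brought to 1×10^-3 OD600 in PBS, then diluted 1:100. Twofold dilutions from 64 to 0.003 µg/mL. After 24 h at 30 °C, MIC80 taken as the lowest concentration giving ≥80% OD600 reduction versus no-drug wells. Triplicate wells, two independent experiments.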

Candida albicans [6] = assay: Antifungal activity against Candida albicans SN152 harbouring erg3delta delta/erg11delta delta assessed as fungal growth inhibition incubated for 24 hrs by CLSI based broth double-dilution assay; format: functional; method in brief: as §3
Candida albicans [7] = assay: Antifungal activity against Candida albicans SN152 assessed as fungal growth inhibition incubated for 24 hrs by CLSI based broth double-dilution assay; format: functional
Method in brief: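 Broth double-dilution per CLSI M27-A3 (minor modifications); colonies from YPAD agar (24 h, 30 °C) suspended in PBS to 1 × 10^-3 OD600 then diluted 1:100 into YPAD; serial twofold dilutions 64–0.003 μg/mL in YPAD; 24 h at 30 °C; OD600 read; MIC80 = lowest concentration reducing OD600 ≥80% versus no-drug wells; triplicate, two independent experiments.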

Candida albicans [8] = assay: Antifungal activity against Candida albicans SN152 harbouring erg3delta delta/erg11delta delta assessed as […] fungal growth inhibition at 64 ug/mL measured every 40 mins for 48 hrs by double dilution method; format: functional, organism-based; conditions: dose 64.0 µg/ml; method in brief: as §2

Compound	Activity (Candida parapsilosis [1])	Activity (Candida albicans [2])	Activity (Candida albicans [3])	Activity (Candida tropicalis)	Activity (Candida albicans [4])	MIC80 (Candida parapsilosis [5]) [µg/mL]	MIC80 (Candida albicans [6]) [µg/mL]	MIC80 (Candida albicans [7]) [µg/mL]	Activity (Candida albicans [8])
OC(Cn1cncn1)(Cn1cncn1)c1ccc(F)cc1F	inactive	inactive	inactive	Active					
C[C@H](C(=O)NC[C@](O)(Cn1cncn1)c1ccc(F)cc1F)c1ccc(-c2ccccc2)c(F)c1	Active	Active		Active	Dose-Dependent Effect	0.5 (≈ 1.04 µM)	64 (≈ 133 µM)	0.007 (≈ 0.0146 µM)	
C[C@@H](c1ncncc1F)[C@](O)(Cn1cncn1)c1ccc(F)cc1F [VORICONAZOLE]	inactive	inactive		Active		0.015 (≈ 0.0429 µM)			Active
CC(C)Cc1ccc([C@H](C)C(=O)NC[C@](O)(Cn2cncn2)c2ccc(F)cc2F)cc1	Active	Active		Active	Dose-Dependent Effect		64 (≈ 145 µM)	0.003 (≈ 0.00678 µM)	
CC(C)Cc1ccc(C(C)C(=O)O)cc1 (centres undefined)					Dose-Dependent Effect				
CC(C(=O)O)c1ccc(-c2ccccc2)c(F)c1 (centres undefined)					Dose-Dependent Effect				
